Columns and labels:
HCT-15 = assay: Growth inhibition of human HCT15 cells; format: functional
CAKI-1 = assay: Growth inhibition of human Caki1 cells; format: functional
SN12C = assay: Growth inhibition of human SN12C cells; format: functional
SR = assay: Growth inhibition of human SR cells; format: functional
MOLT-4 = assay: Growth inhibition of human MOLT4 cells; format: functional
HL-60(TB) = assay: Growth inhibition of human HL-60(TB) cells; format: functional
RXF 393 = assay: Growth inhibition of human RXF393 cells; format: functional
PC-3 = assay: Growth inhibition of human PC3 cells; format: functional
NCI/ADR-RES = assay: Growth inhibition of human NCI/ADR-RES cells; format: functional
[1] = target: Insulin-like growth factor 1 receptor (Homo sapiens) (UniProt P08069); assay: Inhibition of tyrosine phosphorylation of IGF1R in human Hep3B cells assessed as decrease of phosphorylated IGF1R level after 12 hrs by Western blotting; format: cell-based; details: Hep 3B2
How it was run: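 Hep3B cells were exposed to a range of concentrations for 12 h at 37 C, with DMSO as vehicle control. They were lysed in Tris-HCl pH 7.9 buffer containing Triton X-100, SDS, NaF, orthovanadate and protease inhibitors, then centrifuged. Lysates were immunoblotted with anti-pY1135/1136-IGF-1R, and IGF-1R β-subunit served as loading control.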

[2] = target: cGMP-specific 3',5'-cyclic phosphodiesterase (Homo sapiens) (UniProt O76074); assay: Inhibition of human PDE5 at 10 uM
SF-295 = assay: Growth inhibition of human SF295 cells; format: functional
NCI-H460 [3] = assay: Cytotoxicity against human H460 cells after 48 hrs by MTT assay; format: functional, cell-based; details: NCI-H460, 48 h
How it was run: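 Cells exposed to a range of compound concentrations for 48 h, washed once with PBS, then incubated with MTT for 2 h. Formazan dissolved in DMSO and absorbance read at 570 nm. IC50 taken as the concentration giving 50% inhibition of proliferation.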

MDA-MB-435 = assay: Growth inhibition of human MDA-MB-435 cells; format: functional
COLO 205 = assay: Growth inhibition of human COLO205 cells; format: functional
NCI-H23 = assay: Growth inhibition of human NCI-H23 cells; format: functional
OVCAR-5 = assay: Growth inhibition of human OVCAR5 cells; format: functional
NCI-H460 [4] = assay: Growth inhibition of human NCI-H460 cells; format: functional
MDA-MB-468 = assay: Growth inhibition of human MDA-MB-468 cells; format: functional
UO-31 = assay: Growth inhibition of human UO31 cells; format: functional
MDA-MB-231 = assay: Growth inhibition of human MDA-MB-231 cells; format: functional
DU-145 = assay: Growth inhibition of human DU145 cells; format: functional
EKVX = assay: Growth inhibition of human EKVX cells; format: functional
[5] = read-out: pLC50 (the source's name) (converted)

Chain of Insulin-like growth factor 1 receptor (Homo sapiens) (P08069 31-736 limits assumed): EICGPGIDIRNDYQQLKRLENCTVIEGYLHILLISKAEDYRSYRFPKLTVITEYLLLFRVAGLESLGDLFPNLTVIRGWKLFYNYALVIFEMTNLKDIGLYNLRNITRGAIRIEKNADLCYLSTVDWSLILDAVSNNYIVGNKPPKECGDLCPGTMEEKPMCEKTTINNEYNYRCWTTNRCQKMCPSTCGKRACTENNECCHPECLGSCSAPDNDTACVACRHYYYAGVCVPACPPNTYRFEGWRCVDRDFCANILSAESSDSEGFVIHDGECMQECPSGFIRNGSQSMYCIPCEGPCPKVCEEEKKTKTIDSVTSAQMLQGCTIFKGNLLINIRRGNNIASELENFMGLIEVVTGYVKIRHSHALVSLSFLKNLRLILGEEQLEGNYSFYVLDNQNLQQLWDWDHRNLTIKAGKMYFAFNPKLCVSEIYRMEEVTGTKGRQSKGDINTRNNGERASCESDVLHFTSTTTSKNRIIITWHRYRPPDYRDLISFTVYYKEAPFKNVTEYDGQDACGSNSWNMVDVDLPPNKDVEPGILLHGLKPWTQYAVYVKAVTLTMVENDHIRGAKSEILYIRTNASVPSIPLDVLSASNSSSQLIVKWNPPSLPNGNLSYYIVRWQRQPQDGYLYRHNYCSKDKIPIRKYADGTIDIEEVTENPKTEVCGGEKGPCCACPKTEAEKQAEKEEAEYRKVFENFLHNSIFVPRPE
Chain of Insulin-like growth factor 1 receptor (Homo sapiens) (P08069 741-1367 limits assumed): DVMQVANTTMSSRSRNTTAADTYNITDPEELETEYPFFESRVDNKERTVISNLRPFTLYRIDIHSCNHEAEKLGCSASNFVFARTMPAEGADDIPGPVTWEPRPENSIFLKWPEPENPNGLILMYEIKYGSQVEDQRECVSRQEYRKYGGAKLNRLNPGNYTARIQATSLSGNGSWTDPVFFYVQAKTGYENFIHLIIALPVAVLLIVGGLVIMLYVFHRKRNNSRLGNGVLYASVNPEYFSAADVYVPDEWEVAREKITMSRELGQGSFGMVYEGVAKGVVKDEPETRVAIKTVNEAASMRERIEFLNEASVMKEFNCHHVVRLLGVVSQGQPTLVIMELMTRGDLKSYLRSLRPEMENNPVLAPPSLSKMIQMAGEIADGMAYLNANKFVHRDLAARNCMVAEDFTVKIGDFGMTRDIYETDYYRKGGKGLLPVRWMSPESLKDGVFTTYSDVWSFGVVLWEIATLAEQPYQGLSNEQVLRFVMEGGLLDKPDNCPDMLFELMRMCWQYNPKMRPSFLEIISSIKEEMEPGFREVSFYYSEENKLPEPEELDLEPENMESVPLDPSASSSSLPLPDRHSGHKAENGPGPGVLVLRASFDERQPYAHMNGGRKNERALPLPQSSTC

COc1ccc2[nH]c(-c3cccc(F)c3)cc(=O)c2c1O
GI50 (HCT-15): 35.5 nM
CC50 (HCT-15; [5]): > 100000 nM
TGI (HCT-15; read-out: pTGI (converted)): 14800 nM
GI50 (CAKI-1): 46.8 nM
CC50 (CAKI-1; [5]): > 100000 nM
TGI (CAKI-1; read-out: pTGI (converted)): 22900 nM
GI50 (SN12C): 61.7 nM
CC50 (SN12C; [5]): > 100000 nM
TGI (SN12C; read-out: pTGI (converted)): 38000 nM
GI50 (SR): 12 nM
CC50 (SR; [5]): > 100000 nM
TGI (SR; read-out: pTGI (converted)): 67.6 nM
GI50 (MOLT-4): 47.9 nM
CC50 (MOLT-4; [5]): > 100000 nM
TGI (MOLT-4; read-out: pTGI (converted)): 19100 nM
GI50 (HL-60(TB)): 22.4 nM
CC50 (HL-60(TB); [5]): > 100000 nM
TGI (HL-60(TB); read-out: pTGI (converted)): 63.1 nM
GI50 (RXF 393): 17.4 nM
CC50 (RXF 393; [5]): 56200 nM
TGI (RXF 393; read-out: pTGI (converted)): 45.7 nM
GI50 (PC-3): 32.4 nM
CC50 (PC-3; [5]): 70800 nM
TGI (PC-3; read-out: pTGI (converted)): 15500 nM
GI50 (NCI/ADR-RES): 20.9 nM
CC50 (NCI/ADR-RES; [5]): 40700 nM
TGI (NCI/ADR-RES; read-out: pTGI (converted)): 53.7 nM
inhibition [1]: Dose-dependent effect
inhibition [2]: 57%
GI50 (SF-295): 25.7 nM
CC50 (SF-295; [5]): 53700 nM
TGI (SF-295; read-out: pTGI (converted)): 10500 nM
IC50 (NCI-H460 [3]): 80 nM
GI50 (MDA-MB-435): < 10 nM
CC50 (MDA-MB-435; [5]): > 100000 nM
TGI (MDA-MB-435; read-out: pTGI (converted)): 45.7 nM
GI50 (COLO 205): 25.1 nM
CC50 (COLO 205; [5]): 832 nM
TGI (COLO 205; read-out: pTGI (converted)): 66.1 nM
GI50 (NCI-H23): 34.7 nM
CC50 (NCI-H23; [5]): > 100000 nM
TGI (NCI-H23; read-out: pTGI (converted)): 13800 nM
CC50 (OVCAR-5; [5]): 46800 nM
TGI (OVCAR-5; read-out: pTGI (converted)): 15800 nM
GI50 (NCI-H460 [4]): 33.1 nM
CC50 (NCI-H460 [4]; [5]): 32400 nM
TGI (NCI-H460 [4]; read-out: pTGI (converted)): 1050 nM
GI50 (MDA-MB-468): 39.8 nM
CC50 (MDA-MB-468; [5]): 851 nM
TGI (MDA-MB-468; read-out: pTGI (converted)): 219 nM
GI50 (UO-31): 51.3 nM
CC50 (UO-31; [5]): 39800 nM
TGI (UO-31; read-out: pTGI (converted)): 10200 nM
GI50 (MDA-MB-231): 61.7 nM
CC50 (MDA-MB-231; [5]): > 100000 nM
TGI (MDA-MB-231; read-out: pTGI (converted)): 22900 nM
GI50 (DU-145): 20.9 nM
CC50 (DU-145; [5]): 33900 nM
TGI (DU-145; read-out: pTGI (converted)): 52.5 nM
GI50 (EKVX): 45.7 nM
CC50 (EKVX; [5]): > 100000 nM
TGI (EKVX; read-out: pTGI): > 100000 nM

Reference: ChEMBL document CHEMBL1275391, “Design, synthesis, and preclinical evaluation of new 5,6- (or 6,7-) disubstituted-2-(fluorophenyl)quinolin-4-one derivatives as potent antitumor agents” (J Med Chem, 2010)
